Data from ChEMBL document CHEMBL1134548, “Disabling erbB receptors with rationally designed exocyclic mimetics of antibodies: structure-function analysis” (J Med Chem, 2001).
Positions of bridges follow the written chain, without caps; N, C: chain ends. Residues, ends and D or L forms follow the SMILES beside them.

Legend:
[1] = target: T1, Receptor tyrosine-protein kinase erbB-2 (Homo sapiens, UniProt P04626); experiment: Kinetic constant for peptide inhibitor binding to HER2 receptor
Summary of the method: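 Surface plasmon resonance at 25 °C. HER2 ectodomain–human IgG Fc fusion was amine-coupled (EDC/NHS, 40 ng/mL in 10 mM NaOAc pH 5.0) to 3500 RU, with a blank reference surface. Peptides were flowed at variable concentrations at 20 µL/min, with 240 s association and 300 s dissociation. Signals were reference- and buffer-subtracted, and kon, koff and KD (koff/kon) were fitted to a pseudo-first-order model.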

[2] = Solubility in the PBS buffer at 1 mg/mL; Good solubility; assay type: physicochemical
[3] = Solubility in the PBS buffer at 1 mg/mL; Limited solubility; assay type: physicochemical
[4] = Inhibition of T6-17 cell proliferation; assay type: functional, Mus musculus; set-up: concentration or dose not given beside the values
Summary of the method: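 T6-17 cells (NIH3T3 engineered to overexpress human HER2) seeded overnight at 1000/well in DMEM with 10% FBS, then cultured 48 h in fresh medium with peptide at 1 µg/mL. MTT (5 mg/mL in PBS) added, 2 h at 37 °C. SDS/DMF extraction buffer (pH 4.7) added, overnight at 37 °C, then OD 600 nm read. Each value is the mean of at least four samples.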

[5] = target: T1, Receptor tyrosine-protein kinase erbB-2; experiment: Dissociation constant for peptide inhibitor binding to HER2 receptor
Summary of the method: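 Surface plasmon resonance at 25 °C. Recombinant HER2 ectodomain–human IgG Fc fusion was amine-coupled to the sensor chip to 3500 RU. A blank reference surface was subtracted. Peptides were injected at variable concentrations at 20 µL/min, with 240 s association and 300 s dissociation. Signals were buffer-subtracted and fitted to a pseudo-first-order model, and KD was taken as koff/kon.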

T1 sequence (P04626 whole entry, the tested form may be a part): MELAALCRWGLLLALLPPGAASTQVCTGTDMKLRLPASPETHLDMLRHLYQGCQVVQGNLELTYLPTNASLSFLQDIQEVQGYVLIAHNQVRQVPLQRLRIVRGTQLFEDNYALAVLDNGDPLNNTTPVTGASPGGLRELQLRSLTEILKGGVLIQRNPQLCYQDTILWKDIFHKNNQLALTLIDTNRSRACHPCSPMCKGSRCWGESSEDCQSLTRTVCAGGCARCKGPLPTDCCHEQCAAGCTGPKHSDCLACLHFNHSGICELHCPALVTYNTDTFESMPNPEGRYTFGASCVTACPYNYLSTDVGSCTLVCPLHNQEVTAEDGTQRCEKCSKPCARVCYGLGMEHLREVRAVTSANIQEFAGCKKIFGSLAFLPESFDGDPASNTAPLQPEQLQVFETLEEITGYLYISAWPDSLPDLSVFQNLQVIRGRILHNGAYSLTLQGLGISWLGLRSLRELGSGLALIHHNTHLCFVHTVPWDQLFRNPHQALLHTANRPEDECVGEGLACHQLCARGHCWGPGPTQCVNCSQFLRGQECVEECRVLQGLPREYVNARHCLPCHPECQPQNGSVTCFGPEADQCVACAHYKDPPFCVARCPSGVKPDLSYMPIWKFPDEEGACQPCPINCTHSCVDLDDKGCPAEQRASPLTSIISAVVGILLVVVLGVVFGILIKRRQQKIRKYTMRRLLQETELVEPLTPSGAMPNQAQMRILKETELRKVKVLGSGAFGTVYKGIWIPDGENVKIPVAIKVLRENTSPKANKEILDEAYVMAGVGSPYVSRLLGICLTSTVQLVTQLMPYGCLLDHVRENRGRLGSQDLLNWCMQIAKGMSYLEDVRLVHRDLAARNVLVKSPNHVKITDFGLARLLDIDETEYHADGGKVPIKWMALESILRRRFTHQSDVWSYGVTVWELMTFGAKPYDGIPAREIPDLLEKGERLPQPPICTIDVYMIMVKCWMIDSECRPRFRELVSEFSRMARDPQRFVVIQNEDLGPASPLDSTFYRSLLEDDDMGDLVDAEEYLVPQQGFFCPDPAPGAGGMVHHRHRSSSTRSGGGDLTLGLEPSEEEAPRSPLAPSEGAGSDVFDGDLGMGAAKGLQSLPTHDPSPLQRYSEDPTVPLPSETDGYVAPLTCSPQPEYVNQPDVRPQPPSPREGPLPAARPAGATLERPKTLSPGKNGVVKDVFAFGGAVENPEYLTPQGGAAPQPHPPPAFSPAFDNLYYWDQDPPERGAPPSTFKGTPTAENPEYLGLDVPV

For `CSCC[C@H](NC(=O)[C@H](Cc1ccc(O)cc1)NC(=O)[C@@H]1CSSC[C@H](NC(=O)[C@@H](N)Cc2ccccc2)C(=O)N[C@@H](CC(=O)O)C(=O)NCC(=O)N[C@@H](Cc2ccccc2)C(=O)N[C@@H](Cc2ccc(O)cc2)C(=O)N[C@@H](C)C(=O)N1)C(=O)N[C@@H](CC(=O)O)C(=O)N[C@H](C(=O)O)C(C)C` (stereo in doubt; 9) [listing 1 of 2 here], the k off [1] was 0.00106 s⁻¹ and the k on [1] was 298 M⁻¹ s⁻¹.

For `CSCC[C@H](NC(=O)[C@H](Cc1ccc(O)cc1)NC(=O)[C@@H]1CSSC[C@H](NC(=O)[C@H](Cc2ccccc2)NC(=O)CN)C(=O)N[C@@H](CC(=O)O)C(=O)NCC(=O)N[C@@H](Cc2ccccc2)C(=O)N[C@@H](Cc2ccc(O)cc2)C(=O)N[C@@H](C)C(=O)N1)C(=O)N[C@@H](CC(=O)O)C(=O)N[C@H](C(=O)O)C(C)C` (H-GFCDGFYACYMDV-OH; disulfide 3-9), the S [2] was “Soluble”, the k off [1] was 0.000808 s⁻¹ and the k on [1] was 1110 M⁻¹ s⁻¹.

With `CSCC[C@H](NC(=O)[C@H](Cc1ccc(O)cc1)NC(=O)[C@@H]1CSSC[C@H](NC(=O)[C@@H](N)Cc2ccccc2)C(=O)N[C@@H](CC(=O)O)C(=O)NCC(=O)N[C@@H](Cc2ccccc2)C(=O)N[C@@H](Cc2ccc(O)cc2)C(=O)N[C@@H](C)C(=O)N1)C(=O)N[C@@H](CC(=O)O)C(=O)N[C@H](C(=O)N[C@@H](CCCCN)C(N)=O)C(C)C` (H-FCDGFYACYMDVK-NH2; disulfide 2-8) the S [3] was “Insoluble”, the k off [1] was 0.000512 s⁻¹ and the k on [1] was 617 M⁻¹ s⁻¹.

With `CSCC[C@H](NC(=O)[C@H](Cc1ccc(O)cc1)NC(=O)[C@@H]1CSSC[C@H](NC(=O)[C@@H](N)Cc2ccc(O)cc2)C(=O)N[C@@H](CC(=O)O)C(=O)NCC(=O)N[C@@H](Cc2ccccc2)C(=O)N[C@@H](Cc2ccc(O)cc2)C(=O)N[C@@H](C)C(=O)N1)C(=O)N[C@@H](CC(=O)O)C(=O)N[C@H](C(N)=O)C(C)C` the S [3] was “Insoluble”, the k off [1] was 0.000294 s⁻¹ and the k on [1] was 1960 M⁻¹ s⁻¹. It also gave an Inhibition [4] of 59.6%.

In the case of `CSCC[C@H](NC(=O)[C@H](Cc1ccc(O)cc1)NC(=O)[C@@H]1CSSC[C@H](NC(=O)[C@@H](N)Cc2ccccc2)C(=O)N[C@@H](CC(=O)O)C(=O)NCC(=O)N[C@@H](Cc2ccccc2)C(=O)N[C@@H](Cc2ccc(O)cc2)C(=O)N[C@@H](C)C(=O)N1)C(=O)N[C@@H](CC(=O)O)C(=O)N[C@H](C(=O)O)C(C)C` (stereo in doubt; 2) [listing 1 of 2 here], the S [3] is reported as “Insoluble” and the Inhibition [4] is reported as 22.3%.

For `CSCC[C@H](NC(=O)[C@H](Cc1ccc(O)cc1)NC(=O)[C@@H]1CSSC[C@H](NC(=O)[C@@H](N)Cc2ccccc2)C(=O)N[C@@H](CC(=O)O)C(=O)NCC(=O)N[C@@H](Cc2ccccc2)C(=O)N[C@@H](Cc2ccc(O)cc2)C(=O)N[C@@H](C)C(=O)N1)C(=O)N[C@@H](CC(=O)O)C(=O)N[C@H](C(=O)O)C(C)C` (stereo in doubt; 9) [listing 2 of 2 here], the Kd [5] was 3.56 µM.

With `CSCC[C@H](NC(=O)[C@@H](Cc1ccc(O)cc1)NC(=O)[C@@H]1CSSC[C@H](NC(=O)[C@H](N)Cc2ccccc2)C(=O)N[C@@H](CC(=O)O)C(=O)NCC(=O)N[C@@H](Cc2ccccc2)C(=O)N[C@@H](Cc2ccc(O)cc2)C(=O)N[C@@H](C)C(=O)N1)C(=O)N[C@@H](CC(=O)O)C(=O)N[C@H](C(N)=O)C(C)C` the S [2] was “Soluble”, the k off [1] was 0.000603 s⁻¹ and the k on [1] was 1720 M⁻¹ s⁻¹.

With `CSCC[C@H](NC(=O)[C@H](Cc1ccc(O)cc1)NC(=O)[C@@H]1CSSC[C@H](NC(=O)[C@@H](N)Cc2ccccc2)C(=O)NCC(=O)N[C@@H](CC(=O)O)C(=O)NCC(=O)N[C@@H](Cc2ccccc2)C(=O)N[C@@H](Cc2ccc(O)cc2)C(=O)N[C@@H](C)C(=O)N1)C(=O)N[C@@H](CC(=O)O)C(=O)N[C@H](C(=O)O)C(C)C` (H-FCGDGFYACYMDV-OH; disulfide 2-9) the S [2] was “Soluble”, the k off [1] was 0.000701 s⁻¹ and the k on [1] was 922 M⁻¹ s⁻¹. For the same compound, the Inhibition [4] was 18.4%.

In the case of `CSCC[C@H](NC(=O)[C@H](Cc1ccc(O)cc1)NC(=O)[C@@H]1CSSC[C@H](NC(=O)[C@@H](N)Cc2ccccc2)C(=O)N[C@@H](CC(=O)O)C(=O)NCC(=O)N[C@@H](Cc2ccccc2)C(=O)N[C@@H](Cc2ccc(O)cc2)C(=O)N[C@@H](C)C(=O)N1)C(=O)N[C@@H](CC(=O)O)C(=O)N[C@H](C(=O)O)C(C)C` (stereo in doubt; 2) [listing 2 of 2 here], the k off [1] is reported as 0.000643 s⁻¹ and the k on [1] is reported as 990 M⁻¹ s⁻¹.

With `CC(C)[C@H](NC(=O)[C@H](CC(=O)O)NC(=O)[C@H](CCCCN)NC(=O)[C@H](Cc1ccc(O)cc1)NC(=O)[C@@H]1CSSC[C@H](NC(=O)[C@@H](N)Cc2ccccc2)C(=O)N[C@@H](CC(=O)O)C(=O)NCC(=O)N[C@@H](Cc2ccccc2)C(=O)N[C@@H](Cc2ccc(O)cc2)C(=O)N[C@@H](C)C(=O)N1)C(=O)O` (H-FCDGFYACYKDV-OH; disulfide 2-8) the S [2] was “Soluble”, the k off [1] was 0.00125 s⁻¹ and the k on [1] was 219 M⁻¹ s⁻¹. The Inhibition [4] was 8.4%.

In the case of `CSCC[C@H](NC(=O)[C@H](Cc1ccc(O)cc1)NC(=O)[C@@H]1CSSC[C@H](NC(=O)[C@@H](N)Cc2ccccc2)C(=O)N[C@@H](CC(=O)O)C(=O)NCC(=O)N[C@@H](Cc2ccccc2)C(=O)N[C@@H](Cc2ccc(O)cc2)C(=O)N[C@@H](C)C(=O)N1)C(=O)N[C@@H](CC(=O)O)C(=O)N[C@H](C(N)=O)C(C)C`, the S [3] is reported as “Insoluble”, the k off [1] is reported as 0.000453 s⁻¹ and the k on [1] is reported as 1410 M⁻¹ s⁻¹. For the same compound, the Inhibition [4] was 35.5%.
